Experimental data from ChEMBL document CHEMBL5303300, “EUbOPEN Chemogenomics Library - Multiplex” (2023).
Values joined by “and” are separate entries in the source; they are usually repeats but may differ in a detail not shown here. Identical values can stand only once.

Tests used:
[1] = system: Fibroblast; test: Multiplex assay against human fibroblast; assay type: toxicity, cell-based; details: number of replicates 2
How it was run: (§1)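 Per cents of healthy-nucleus cells form the tubulin, mitochondrial-mass and membrane-permeability phenotype values. Live cells were stained at seeding with Hoechst33342, BioTracker Green Microtubule Cytoskeleton Dye, MitoTracker Red and Annexin V Alexa Fluor 680. After compound addition they were imaged on a CQ1 microscope at 37°C and 5% CO2, and CellPathfinder machine-learning gating split them into Hoechst high-intensity objects or normal cells, normal cells into healthy, pyknosed or fragmented nuclei, and pyknosed cells into mitotic or apoptotic.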

[2] = system: HEK-293T; test: Multiplex assay against HEK293T; assay type: toxicity, cell-based; details: human, number of replicates 2; how it was run: as §1
[3] = 12 h, 1 µM, compound concentration 1 uM
[4] = 12 h, 10 µM, compound concentration 10 uM
[5] = 24 h, 1 µM, compound concentration 1 uM
[6] = 24 h, 10 µM, compound concentration 10 uM
[7] = 48 h, 1 µM, compound concentration 1 uM
[8] = 48 h, 10 µM, compound concentration 10 uM

COc1cc(N2CCN(C)CC2)ccc1Nc1ncc2c(n1)N(C)c1ccccc1C(=O)N2CC(F)(F)F
Population Apoptotic (%) [1, 3]: 50% and 44% | Population Fragmented Nuclei (%) [1, 3]: 14% and 10% | Population Healthy Nuclei (%) [1, 3]: 74% and 76% | Population Hoechst High Intensity Objects (%) [1, 3]: 0% | Population Membrane Permeable-Phenotype (%) [1, 3]: 1% and 2% | Population Mitochondria Different-Phenotype (%) [1, 3]: 1% | Population Mitotic Cells (%) [1, 3]: 50% and 55% | Population Normal (%) [1, 3]: 100% | Population Pyknosed Nuclei (%) [1, 3]: 10% and 13% | Population Tubulin-Different-Phenotype (%) [1, 3]: 32% and 20% | Total Cell Count [1, 3]: 214 and 269 | Population Apoptotic (%) [1, 4]: 27% and 35% | Population Fragmented Nuclei (%) [1, 4]: 45% and 17% | Population Healthy Nuclei (%) [1, 4]: 40% and 66% | Population Hoechst High Intensity Objects (%) [1, 4]: 4% and 0% | Population Membrane Permeable-Phenotype (%) [1, 4]: 1% and 3% | Population Mitochondria Different-Phenotype (%) [1, 4]: 7% and 11% | Population Mitotic Cells (%) [1, 4]: 72% and 64% | Population Normal (%) [1, 4]: 95% and 100% | Population Pyknosed Nuclei (%) [1, 4]: 14% and 16% | Population Tubulin-Different-Phenotype (%) [1, 4]: 57% and 67% | Total Cell Count [1, 4]: 330 and 243 | Population Apoptotic (%) [1, 5]: 75% and 29% | Population Fragmented Nuclei (%) [1, 5]: 17% and 18% | Population Healthy Nuclei (%) [1, 5]: 77% and 73% | Population Hoechst High Intensity Objects (%) [1, 5]: 0% | Population Membrane Permeable-Phenotype (%) [1, 5]: 1% | Population Mitochondria Different-Phenotype (%) [1, 5]: 1% and 3% | Population Mitotic Cells (%) [1, 5]: 25% and 70% | Population Normal (%) [1, 5]: 99% and 100% | Population Pyknosed Nuclei (%) [1, 5]: 5% and 8% | Population Tubulin-Different-Phenotype (%) [1, 5]: 33% and 18% | Total Cell Count [1, 5]: 241 and 300 | Population Apoptotic (%) [1, 6]: 62% and 44% | Population Fragmented Nuclei (%) [1, 6]: 41% and 15% | Population Healthy Nuclei (%) [1, 6]: 47% and 69% | Population Hoechst High Intensity Objects (%) [1, 6]: 5% and 0% | Population Membrane Permeable-Phenotype (%) [1, 6]: 2% | Population Mitochondria Different-Phenotype (%) [1, 6]: 27% and 34% | Population Mitotic Cells (%) [1, 6]: 37% and 55% | Population Normal (%) [1, 6]: 94% and 100% | Population Pyknosed Nuclei (%) [1, 6]: 10% and 15% | Population Tubulin-Different-Phenotype (%) [1, 6]: 69% and 78% | Total Cell Count [1, 6]: 294 and 218 | Population Apoptotic (%) [1, 7]: 70% and 45% | Population Fragmented Nuclei (%) [1, 7]: 23% and 16% | Population Healthy Nuclei (%) [1, 7]: 72% and 77% | Population Hoechst High Intensity Objects (%) [1, 7]: 0% | Population Membrane Permeable-Phenotype (%) [1, 7]: 2% and 1% | Population Mitochondria Different-Phenotype (%) [1, 7]: 1% | Population Mitotic Cells (%) [1, 7]: 30% and 55% | Population Normal (%) [1, 7]: 100% and 99% | Population Pyknosed Nuclei (%) [1, 7]: 4% and 6% | Population Tubulin-Different-Phenotype (%) [1, 7]: 17% and 10% | Total Cell Count [1, 7]: 249 and 315 | Population Apoptotic (%) [1, 8]: 76% and 79% | Population Fragmented Nuclei (%) [1, 8]: 42% and 17% | Population Healthy Nuclei (%) [1, 8]: 50% and 72% | Population Hoechst High Intensity Objects (%) [1, 8]: 4% and 1% | Population Membrane Permeable-Phenotype (%) [1, 8]: 0% and 4% | Population Mitochondria Different-Phenotype (%) [1, 8]: 28% and 18% | Population Mitotic Cells (%) [1, 8]: 23% and 20% | Population Normal (%) [1, 8]: 95% and 98% | Population Pyknosed Nuclei (%) [1, 8]: 7% and 10% | Population Tubulin-Different-Phenotype (%) [1, 8]: 68% and 71% | Total Cell Count [1, 8]: 288 and 232 | Population Apoptotic (%) [2, 3]: 31% and 35% | Population Fragmented Nuclei (%) [2, 3]: 3% and 2% | Population Healthy Nuclei (%) [2, 3]: 87% and 86% | Population Hoechst High Intensity Objects (%) [2, 3]: 5% and 6% | Population Membrane Permeable-Phenotype (%) [2, 3]: 3% | Population Mitochondria Different-Phenotype (%) [2, 3]: 20% and 16% | Population Mitotic Cells (%) [2, 3]: 68% and 64% | Population Normal (%) [2, 3]: 94% and 93% | Population Pyknosed Nuclei (%) [2, 3]: 9% and 10% | Population Tubulin-Different-Phenotype (%) [2, 3]: 86% and 78% | Total Cell Count [2, 3]: 866 and 792 | Population Apoptotic (%) [2, 4]: 55% and 51% | Population Fragmented Nuclei (%) [2, 4]: 1% and 3% | Population Healthy Nuclei (%) [2, 4]: 81% and 83% | Population Hoechst High Intensity Objects (%) [2, 4]: 13% and 12% | Population Membrane Permeable-Phenotype (%) [2, 4]: 5% and 4% | Population Mitochondria Different-Phenotype (%) [2, 4]: 49% and 52% | Population Mitotic Cells (%) [2, 4]: 44% and 48% | Population Normal (%) [2, 4]: 86% and 87% | Population Pyknosed Nuclei (%) [2, 4]: 16% and 13% | Population Tubulin-Different-Phenotype (%) [2, 4]: 95% | Total Cell Count [2, 4]: 412 and 483 | Population Apoptotic (%) [2, 5]: 27% and 32% | Population Fragmented Nuclei (%) [2, 5]: 3% and 5% | Population Healthy Nuclei (%) [2, 5]: 90% and 86% | Population Hoechst High Intensity Objects (%) [2, 5]: 7% | Population Membrane Permeable-Phenotype (%) [2, 5]: 2%
